Source: PubChem (Broad Institute)
IDH1 R132H inh – blocks human IDH1 R132H reductase activity | AID 624101 | O75874 | 70,000 tested, 0.18% active | diaphorase/resazurin fluorescence, 60 min | inhibition, % at 10 µM; in the data active = inhibition above about 34%; inconclusive = no clear call, values can overlap the other calls; inactive = below about 11%;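 also: 0% = DMSO and 100% = no enzyme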
Target sequence (O75874 whole entry R132H): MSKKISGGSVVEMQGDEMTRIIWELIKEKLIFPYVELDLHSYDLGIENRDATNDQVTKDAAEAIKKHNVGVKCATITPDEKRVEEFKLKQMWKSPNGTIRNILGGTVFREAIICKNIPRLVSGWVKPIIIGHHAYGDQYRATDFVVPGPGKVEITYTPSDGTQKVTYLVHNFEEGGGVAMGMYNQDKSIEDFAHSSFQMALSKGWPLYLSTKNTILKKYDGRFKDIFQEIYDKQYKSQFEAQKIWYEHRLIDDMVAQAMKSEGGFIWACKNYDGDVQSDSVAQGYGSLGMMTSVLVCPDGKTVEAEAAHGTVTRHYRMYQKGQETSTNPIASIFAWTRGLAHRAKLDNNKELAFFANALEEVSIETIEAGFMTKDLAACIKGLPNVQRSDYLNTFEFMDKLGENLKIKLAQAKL
Pf Dd2 inh – blocks growth of Plasmodium falciparum Dd2 parasites; P. falciparum Dd2 growth, SYBR Green, 72 h; active compounds read low; 94,000 tested, 2.3% active; AID 1159554; activity change, % at 10 µM; in the data active = activity change below about -80%; inconclusive = no clear call, values can overlap the other calls
T cruzi growth-1 – inhibitors of T. cruzi proliferation; T. cruzi beta-gal in NIH3T3, GalScreen luminescence, 90 h; inhibition, % at 8.34 µM; 77,000 tested, 5.9% active;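 active = mean inhibition above about 93%, with at least 55% of replicates each passing it, limit read from the data, passing the limit was not always enough; inconclusive = only one of those two conditions holds; inactive = neither condition holds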
GASC1 inh – inhibitors of human demethylase GASC-1 KDM4C | Q9H3R0 | GST-KDM4C 2-372, H3K9me3 peptide, LANCE TR-FRET | inhibition, % at 12.5 µM | 96,000 tested, 0.15% active | AID 720574;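 active = mean replicate inhibition above about 25%, with at least 55% of replicates also reaching it, limit read from the data, passing the limit was not always enough; inconclusive = only one of those two conditions met; inactive = neither condition met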
Target sequence (Q9H3R0 2-372 limits assumed): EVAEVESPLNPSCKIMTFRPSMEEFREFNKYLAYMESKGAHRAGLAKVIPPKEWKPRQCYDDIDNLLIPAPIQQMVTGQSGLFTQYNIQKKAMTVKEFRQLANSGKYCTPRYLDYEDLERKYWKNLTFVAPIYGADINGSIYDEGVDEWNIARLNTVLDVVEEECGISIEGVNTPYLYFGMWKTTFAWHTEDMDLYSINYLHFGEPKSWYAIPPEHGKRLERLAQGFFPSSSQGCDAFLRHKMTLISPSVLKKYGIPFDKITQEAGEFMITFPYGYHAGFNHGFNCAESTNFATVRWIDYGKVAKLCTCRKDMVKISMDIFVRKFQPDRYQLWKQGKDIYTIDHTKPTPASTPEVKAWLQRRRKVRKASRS
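System: N-terminal GST-fused human GASC-1 (KDM4C) fragment, residues 2-372 / Amount: 10 nM GST-KDM4C in enzyme reaction / Also added: H3K9me3 peptide with Fe(II)/2OG / Times: 30 min demethylation and 1 h detection at room temperature / Signal: LANCE TR-FRET / Read-out basis: Fall in 671/618 emission ratio as inhibition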
T cruzi growth-2 – inhibitors of T. cruzi proliferation. 5,600 tested, 72% active. shares compounds with T cruzi growth-1. inhibition, % at 8.35 µM. T. cruzi beta-gal in NIH3T3, GalScreen luminescence, 90 h;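 active = mean replicate inhibition above about 95% and at least 55% of replicates individually reaching it, limit read from the data; inconclusive = only one of the two criteria is met; inactive = neither criterion is met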
T cruzi growth-3 – inhibitors of T. cruzi proliferation. T. cruzi beta-gal in NIH3T3, GalScreen luminescence, 90 h. inhibition, % at 2.09 µM. shares compounds with T cruzi growth-1. 5,600 tested, 21% active;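 active = mean inhibition above about 95%, with at least 55% of replicates also reaching it, limit read from the data; inconclusive = meets just one of the two conditions; inactive = meets neither condition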;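 also: plate controls were neutral control median for no effect and positive control median for full effect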
NIH3T3 tox – kills mouse NIH/3T3 fibroblasts; AID 651742; NIH/3T3 viability, CellTiter-Glo ATP luminescence, 90 h; shares compounds with T cruzi growth-1; cytotoxicity (signal decrease), % at 8.35 µM; 5,600 tested, 14% active;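 active = mean signal decrease across replicates above about 35% based on untreated-well scatter, with enough replicates individually passing, limit read from the data; inconclusive = no rule stated though some were filed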;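 also: 0% = median of neutral control wells and 100% = median of positive control wells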
3T3 cytotox 2 – kills mouse NIH/3T3 fibroblasts; 5,600 tested, 56% active; AID 651744; NIH/3T3 viability, CellTiter-Glo ATP luminescence, 90 h; shares compounds with T cruzi growth-1; inhibition, % at 24.9 µM;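 active = mean loss of cell viability signal at or above a set limit, and enough replicates individually reaching it; inconclusive = meets only the mean limit or only the replicate share; inactive = meets neither condition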;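 also: 0% = median of neutral control wells and 100% = median of positive control wells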
Numbers without * were called inactive; ? = inconclusive; nt = no result shown. An excerpt weighted towards active compounds, which were near 5.8% of everything screened.

SMILES	IDH1 R132H inh	Pf Dd2 inh	T cruzi growth-1	GASC1 inh	T cruzi growth-2	T cruzi growth-3	NIH3T3 tox	3T3 cytotox 2
COc1ccc(Br)c(/C=N/NC(=O)c2ccccn2)c1	-0.7	nt	nt	nt	nt	nt	nt	nt
O=C(CSc1nc(-c2ccccc2)cc(=O)[nH]1)NCC1CCCO1 (stereo unspecified)	-0.5	nt	nt	nt	nt	nt	nt	nt
O=C(COc1ccccc1[N+](=O)[O-])Nc1cccc(-c2nc3cc(Cl)cc(Cl)c3o2)c1	-0.2	nt	nt	nt	nt	nt	nt	nt
COC(=O)c1ccccc1NC(=O)C(C)(C)Oc1ccc(Cl)cc1	0.2	nt	nt	nt	nt	nt	nt	nt
O=C(CN1C(=O)c2ccccc2S1(=O)=O)Nc1cccc(O)c1	-0.5	nt	nt	nt	nt	nt	nt	nt
C[C@@H]1CN([C@H](C)CO)S(=O)(=O)c2ccc(C#Cc3ccccc3)cc2O[C@H]1CN(C)C(=O)C1CC1	0.8	-79.3	57.6	-3.1	nt	nt	nt	nt
CCC(=O)N1CCC2(CC1)CN(Cc1cccc(Cl)c1)[C@@H](CO)c1[nH]c3cc(OC)ccc3c12	nt	-77.3	nt	2.8	nt	nt	nt	nt
Cc1ccc(S(=O)(=O)Nc2ccc3c(c2)C(=O)N([C@H](C)CO)C[C@H](C)[C@@H](CN(C)C(=O)Nc2ccc(C(F)(F)F)cc2)OCCCC[C@H](C)O3)cc1	nt	-49.8	108.6*	0.9	105.3*	113.5*	3.5	11.4
C[C@H]1CN([C@@H](C)CO)C(=O)c2cc(/C=C/c3ccccc3)cnc2O[C@@H]1CN(C)C(=O)Nc1ccccc1F	-1.5	-71.5	125.7*	-1.6	108.3*	106.6*	-2.0	13.7
CCCNC(=O)N1[C@H](C#N)[C@@H](c2ccc(C3=CCCCC3)cc2)[C@@H]1CO	nt	-46.8	103.1*	-1.6	105.2*	72.1	15.6	-41.1
[N-]=[N+]=NCC(=O)N1CCC2(CC1)C(=O)NCN2c1ccccc1	0.2	nt	nt	nt	nt	nt	nt	nt
COc1ccccc1-c1ccc2c(c1)[C@H]1[C@H](CCN1C(=O)C1CCOCC1)[C@@H](CO)N2	nt	-22.7	99.8*	0.0	106.3*	88.2	-4.9	-29.5
CO[C@@H]1CN(C)C(=O)c2cc(NC(=O)c3ccccc3F)ccc2OC[C@@H](C)N(C(=O)c2ccccc2F)C[C@H]1C	0.2	-8.1	?	0.6	86.6	51.2	-0.7	12.3
CCOc1cc(C2c3c(oc4ccc(F)cc4c3=O)C(=O)N2CCc2ccc(OC)cc2)ccc1O (stereo unspecified)	-0.2	nt	nt	nt	nt	nt	nt	nt
C[C@@H]1CN([C@H](C)CO)S(=O)(=O)c2ccc(-c3ccncc3)cc2O[C@@H]1CN(C)C(=O)c1ccc2c(c1)OCO2	0.4	-6.2	55.1	-0.7	nt	nt	nt	nt
C[C@@H]1CN([C@H](C)CO)S(=O)(=O)c2ccc(C#CCN(C)C)cc2O[C@H]1CN(C)Cc1ccncc1	1.8	-36.2	101.2*	5.2	107.4*	105.1*	45.4*	57.8*
COc1ccc2c3c(n(C)c2c1)[C@@H](CO)N(Cc1cccnc1)CC31CCN(C(=O)NC(C)C)CC1	nt	-72.9	nt	-1.0	nt	nt	nt	nt
C[C@@H]1CCCCO[C@H](CN(C)CC2CCCCC2)[C@H](C)CN([C@@H](C)CO)C(=O)c2cc(NS(C)(=O)=O)ccc2O1	1.5	nt	-42.1	0.7	nt	nt	nt	nt
COc1ccc(C#Cc2ccc3c(c2)O[C@@H](CN(C)C(=O)NC2CCCCC2)[C@@H](C)CN([C@@H](C)CO)S3(=O)=O)cc1	2.1	-77.5	?	-4.5	?	114.2*	-6.2	10.5
CNC(=O)C[C@@H]1CC[C@@H]2[C@H](COc3ccc(NC(=O)c4ccc5c(c4)OCO5)cc3C(=O)N2C)O1	nt	8.2	34.3	-0.5	nt	nt	nt	nt
C[C@H]1CCCCO[C@@H](CN(C)Cc2ccc(C(F)(F)F)cc2)[C@@H](C)CN([C@@H](C)CO)C(=O)c2cc(NC(=O)c3ccncc3)ccc2O1	2.5	-46.5	24.0	-0.1	nt	nt	nt	nt
C[C@H](CO)N1C[C@H](C)[C@@H](CN(C)Cc2ccc(-c3ccccc3)cc2)Oc2c(NC(=O)c3ccncc3)cccc2C1=O	nt	-27.7	102.1*	0.6	104.6*	98.2*	49.4*	36.0*
C[C@@H]1CN([C@H](C)CO)C(=O)c2c(c3ccccc3n2C)-c2ccccc2CO[C@H]1CN(C)C	-3.4	27.8	106.5*	1.4	86.5	-26.0	-6.5	13.5
CO[C@H]1CN(C)C(=O)c2cc(NC(=O)c3ccccc3F)ccc2OC[C@H](C)N(C(=O)c2ccccc2F)C[C@@H]1C	0.1	-9.2	12.8	-0.1	nt	nt	nt	nt
COc1ccc(S(=O)(=O)N(C)CC(N)=O)cc1Cl	-0.2	nt	nt	nt	nt	nt	nt	nt
SMILES	IDH1 R132H inh	Pf Dd2 inh	T cruzi growth-1	GASC1 inh	T cruzi growth-2	T cruzi growth-3	NIH3T3 tox	3T3 cytotox 2
C[C@H](CO)N1C[C@H](C)[C@@H](CN(C)C(=O)NC2CCCCC2)OCCCC[C@H](C)Oc2ccc(NC(=O)Nc3ccc(F)cc3)cc2C1=O	1.4	3.3	105.2*	-0.5	102.5*	26.8	11.7	24.0
COc1ccccc1-c1ccc2c(c1)O[C@@H](CN(C)C(=O)c1ccncc1)[C@@H](C)CN([C@H](C)CO)S2(=O)=O	-3.6	-1.4	105.1*	-0.2	94.0	75.8	4.1	?
C[C@H](CO)N1C[C@H](C)[C@@H](CN(C)Cc2ccc(-c3ccccc3)cc2)OCc2cnnn2CCCC1=O	nt	-21.1	?	1.6	51.2	11.5	17.1	50.9*
Cc1ccc(-c2nc3ccccc3[nH]2)cc1NC(=O)C(C)Oc1ccc(Cl)cc1Cl (stereo unspecified)	0.1	nt	nt	nt	nt	nt	nt	nt
C/C=C/c1ccc2c(c1)O[C@@H](CN(C)Cc1ccccc1)[C@@H](C)CN([C@H](C)CO)S2(=O)=O	-0.5	-21.8	99.8	2.8	nt	nt	nt	nt
OC[C@@H]1Nc2ccc(-c3cccc(F)c3)cc2[C@H]2[C@@H]1CCN2Cc1ccc(F)cc1	nt	-67.7	102.6*	-2.1	107.8*	115.3*	26.5	103.0*
C[C@H](CO)N1C[C@H](C)[C@@H](CN(C)Cc2ccccc2)OCCCC[C@H](C)Oc2ccc(NS(=O)(=O)c3ccc(Cl)cc3)cc2C1=O	nt	19.7	67.8	-1.2	nt	nt	nt	nt
C[C@@H]1CN([C@@H](C)CO)C(=O)c2cc(NC(=O)c3ccccc3)ccc2O[C@@H](C)CCCCO[C@H]1CN(C)C(=O)c1ccccc1	-6.0	-52.3	?	7.1	91.5	0.3	-1.5	-0.4
CNC[C@@H]1Oc2cc(C#CCC3CCCC3)ccc2S(=O)(=O)N([C@@H](C)CO)C[C@H]1C	0.1	-61.3	?	0.6	100.6*	60.4	?	104.6*
C[C@@H]1CCCCO[C@H](CN(C)S(=O)(=O)c2ccc(F)cc2)[C@@H](C)CN([C@@H](C)CO)C(=O)c2cc(NC(=O)C3CCCCC3)ccc2O1	2.6	-74.6	74.6	-1.0	nt	nt	nt	nt
C[C@H]1CN([C@@H](C)CO)S(=O)(=O)c2ccc(C#Cc3ccc(F)cc3)cc2O[C@@H]1CN(C)C(=O)NC1CCCC1	nt	-80.0	116.8*	-0.5	101.0*	74.5	-15.5	107.3*
O=C(Nc1cccc(F)c1)N1CCCCN2[C@H](CO)[C@@H](c3ccc(C#Cc4cccnc4)cc3)[C@@H]2C1	nt	-27.8	105.4*	-1.7	109.2*	?	15.2	81.4*
Cc1ccc(S(=O)(=O)Nc2ccc3c(c2)C(=O)N([C@@H](C)CO)C[C@@H](C)[C@H](CN(C)C(=O)Nc2cccc4ccccc24)OCCCC[C@@H](C)O3)cc1	3.5	-26.0	102.5*	-2.2	108.8*	86.6	-9.0	-1.2
